These results are taken from ChEMBL document CHEMBL1158813, “Diastereomeric quinolinone alkaloids from the marine-derived fungus Penicillium janczewskii” (2005).

Common to all, as to assay type: functional
Common to all, as to settings: read-out: Activity

The test system of assay [1] is HT-29. Description: Cytotoxicity against human HT-29 cells assessed as cell viability at 10 ug/mL by SRB assay. In outline: (§1)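 SRB assay. Cells were plated at 5000–10 000 cells/well, depending on doubling time, and grown 24 h before compound addition. Compounds were dissolved in MeOH or DMSO and tested at 1 µg per 100 µL well (10 µg/mL) in complete medium for 48 h. Cells were fixed with cold TCA for 30 min on ice, at 10% final for adherent cells and 16% for suspension cells. Plates were stained with 0.4% SRB in 1% acetic acid for 10 min at room temperature, dye was solubilized in 10 mM Tris/KOH pH 10.5, and A550 was read.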

The test system of assay [2] is CAKI-1. The assay is described as follows: Cytotoxicity against human Caki1 cells assessed as cell viability at 10 ug/mL by SRB assay. In outline: as §1
Assay [3] concerns K562. The assay is described as follows: Cytotoxicity against human K562 cells assessed as cell viability at 10 ug/mL by SRB assay. The gist of the method:
as §1

The test system of assay [4] is A549. The assay is described as follows: Cytotoxicity against human A549 cells assessed as cell viability at 10 ug/mL by SRB assay. In outline:
as §1

Assay [5] has as its system SK-MEL-2. The assay is described as follows: Cytotoxicity against human SK-MEL-2 cells assessed as cell viability at 10 ug/mL by SRB assay. The gist of the method: as §1
Assay [6] concerns DU-145. The assay is described as follows: Cytotoxicity against human DU145 cells assessed as cell viability at 10 ug/mL by SRB assay. The gist of the method: as §1
In assay [7] the test system is SK-OV-3. Description: Cytotoxicity against human SKOV3 cells assessed as cell viability at 10 ug/mL by SRB assay. The gist of the method:
as §1

Assay [8] concerns MDA-MB-231. The assay is described as follows: Cytotoxicity against human MDA-MB-231 cells assessed as cell viability at 10 ug/mL by SRB assay. In outline:
as §1

Take `COc1ccc([C@@]2(O)c3ccccc3NC(=O)[C@@H]2O)cc1`: the viability at 10 µg/mL was 32.8% in assay [1]; 65.1% in assay [2]; 36.6% in assay [3]; 56.8% in assay [4]; 39% in assay [5]; 48.4% in assay [6]. Also, the results for the viability at 10 µg/mL in assay [7] and in assay [8] were 8.1% and 31.8%, respectively.

Turning to `COc1ccc([C@@]2(O)c3c(ccc(CC=C(C)C)c3O)NC(=O)[C@@H]2OC)cc1` [PENIPREQUINOLONE], the viability at 10 µg/mL in assay [1] worked out at 4%; in assay [6], 30.8%; in assay [7], 20.2%; in assay [8], 8.4%.

In the case of `COc1ccc([C@@]2(O)c3ccccc3NC(=O)[C@H]2O)cc1`, the viability at 10 µg/mL amounted to 58.8% in assay [1]; 80.3% in assay [2]; 52.4% in assay [3]; 56.3% in assay [4]; 55.2% in assay [5]; 50.6% in assay [6]. The viability at 10 µg/mL in assay [7] is 44.6%; in assay [8] it was 52.9%.
